Reference: ChEMBL document CHEMBL1156577, “Moromycins A and B, isolation and structure elucidation of C-glycosylangucycline-type antibiotics from Streptomyces sp. KY002” (2008)
Values after ≈ are worked out from the molar mass of the structure shown.

Columns and labels:
L1210 = assay: Cytotoxicity against cultured mouse L1210 cells
NCI-H460 = assay: Cytotoxicity against human H460 cells after 48 hrs by SRB assay; assay type: functional; conditions: NCI-H460, 48 h; for CC50: read-out: LC50 (the source's name)
Procedure, shortened: (§1)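 In vitro: human lung H-460 and human breast MCF-7 cell lines exposed to drugs for 48 h. Growth read by sulforhodamine B (SRB) staining.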

MCF7 = assay: Cytotoxicity against human MCF7 cells after 48 hrs by SRB assay; assay type: functional; conditions: MCF7, 48 h; for CC50: read-out: LC50 (the source's name)
Procedure, shortened: as §1

Row | SMILES | ID50 (L1210) | GI50 (NCI-H460) | TGI (NCI-H460) | CC50 (NCI-H460) | GI50 (MCF7) | TGI (MCF7) | CC50 (MCF7)
1 | CC[C@@]1(O)C[C@H](O[C@H]2C[C@H](N(C)C)[C@H](O[C@H]3C[C@@H]4O[C@H]5CC(=O)[C@@H](C)O[C@H]5O[C@@H]4[C@H](C)O3)[C@H](C)O2)c2c(cc3c(c2O)C(=O)c2c(O)cccc2C3=O)[C@H]1C(=O)OC [ACLACINOMYCIN B] | 0.24 µg/mL (≈ 0.296 µM) | – | – | – | – | – | –
2 | CC[C@@]1(O)C[C@H](O[C@H]2C[C@H](N(C)C)[C@H](O[C@H]3C[C@H](O)[C@H](O[C@H]4CCC(=O)[C@H](C)O4)[C@H](C)O3)[C@H](C)O2)c2c(cc3c(c2O)C(=O)c2c(O)cccc2C3=O)[C@H]1C(=O)OC [ACLARUBICIN] | 0.12 µg/mL (≈ 0.148 µM) | – | – | – | – | – | –
3 | C[C@@H]1O[C@@H](O[C@H]2CC[C@H](O[C@@]3(C)CC(=O)c4c(ccc5c4C(=O)c4ccc([C@H]6C[C@H]7O[C@H]8CC(=O)[C@H](C)O[C@H]8O[C@@H]7[C@@H](C)O6)c(O)c4C5=O)C3)O[C@H]2C)C=CC1=O [MOROMYCIN A] | – | 18.7 µM | 51.2 µM | 69.1 µM | 25.1 µM | 38.9 µM | 55 µM
4 | C[C@@H]1O[C@H]2O[C@@H]3[C@@H](C)O[C@@H](c4ccc5c(c4O)C(=O)c4ccc6c(c4C5=O)C(=O)C[C@](C)(O)C6)C[C@H]3O[C@H]2CC1=O [MOROMYCIN B] | – | 4.1 µM | 14.1 µM | 52.3 µM | 5.6 µM | 9.2 µM | 16.3 µM
5 | C[C@@H]1O[C@@H](O[C@H]2CC[C@H](O[C@@]3(C)CC(=O)[C@]4(O)C5=C(C=C[C@]4(O)C3)C(=O)c3c(ccc([C@H]4C[C@H]6O[C@H]7CC(=O)[C@H](C)O[C@H]7O[C@@H]6[C@@H](C)O4)c3O)C5=O)O[C@H]2C)C=CC1=O [SAQUAYAMYCIN B] | – | 12.2 µM | 26.5 µM | 34.3 µM | 15.2 µM | 21.3 µM | 28.1 µM
